Experimental data collected from several papers.
Protocols differ between the studies behind these lines. pEC50, pIC50: −log10 of the molar value. Values after ≈ are worked out from the molar mass of the structure shown.

Compound | tested on | assay | system | conditions | endpoint | result
COc1ccc(COC[C@@](O)(CNCc2ccccc2)[C@@H]2CC[C@@H](C)C[C@H]2OCc2ccc(OC)cc2)cc1 | HeLa | cell growth or viability, MTT |  | 10 µM, 72 h | inhibition | 93.8%
CN[C@H](CC(C)C)C(=O)N[C@H]1C(=O)N[C@@H](CC(N)=O)C(=O)N[C@H]2C(=O)N[C@H]3C(=O)N[C@H](C(=O)N[C@H](C(=O)O)c4cc(O)cc(O)c4-c4cc3ccc4O)[C@H](O)c3ccc(c(Cl)c3)Oc3cc2cc(c3O[C@@H]2O[C@H](CO)[C@@H](O)[C@H](O)[C@H]2O[C@H]2C[C@](C)(N)[C@H](O)[C@H](C)O2)Oc2ccc(cc2Cl)[C@H]1O | Enterococcus faecalis | microbial growth | ATCC29212 |  | MIC | 2 µM (≈ 2.9 µg/mL)
Cc1nc(NC(=S)NCc2ccco2)nc(-c2ccccc2)c1C(=O)N1CCC(C(=O)O)CC1 | Leishmania major | parasite growth, resazurin |  | promastigote | pIC50 | 6.74
O=C(N[C@H](CO)[C@H](O)c1ccc([N+](=O)[O-])cc1)C(Cl)Cl | Vibrio alginolyticus | microbial growth |  | 24 h | MIC | 1.25 to 2.5 µM (≈ 0.404 to 0.808 µg/mL)
C[C@@H]1CC[C@@H]([C@](C)(O)CNCc2ccc(F)cc2)[C@H](OCc2ccccc2)C1 | HeLa | cell growth or viability, MTT |  | 30 µM, 72 h | inhibition | 60.1%
O=C(NC(=S)Nc1ccccc1O)c1ccco1 | Leishmania major | parasite growth, resazurin |  | promastigote | pIC50 | 5.22
CN[C@@H]1[C@@H](O[C@H]2O[C@H](CO)[C@@H](N)[C@H](O)[C@H]2O)OC2C[C@@H](N)[C@@H](O[C@H]3[C@H](O)[C@@H](O)[C@H](N)C[C@@H]3N)OC2[C@@H]1O (stereo partly shown) | Vibrio alginolyticus | microbial growth |  | 24 h | MIC | > 40 µM
C=CC(=O)NC1CCN(c2ncc3ncnc(Nc4ccc(Oc5ccc6c(c5)ncn6C)c(C)c4)c3n2)CC1 | SNU-216 | cell growth or viability |  |  | pEC50 | 7.99
C[C@@H]1CC[C@@H]([C@@](O)(CNCc2ccccc2)COCc2ccccc2)[C@H](OCc2ccccc2)C1 | HeLa | cell growth or viability, MTT |  | 30 µM, 72 h | inhibition | 98.2%
O=C(NC(=S)Nc1cccc(O)c1)c1cccs1 | Leishmania major | parasite growth, resazurin |  | promastigote | pIC50 | 6.54
C=C(COCc1ccc(F)cc1)[C@@H]1CC[C@@H](C)C[C@H]1OCc1ccc(F)cc1 | HeLa | cell growth or viability, MTT |  | 30 µM, 72 h | inhibition | 61.5%
O=C(NC(=S)Nc1nccs1)c1ccco1 | Leishmania major | parasite growth, resazurin |  | promastigote | pIC50 | 4.89
Cc1cc(NC(=O)C=Cc2ccccc2)cc(-c2ccnc(N3CCC(CO)CC3)c2)c1 | HeLa | cell growth or viability, MTT |  | 5 µM | inhibition | 81.8%
